Entries after “also recorded” stand apart in the source; their conditions may differ.
Legend:
HepG2 cells = assay: Cytotoxicity against HepG2; assay type: cell-based; details: Homo sapiens, HepG2, read-out: EC50 HepG2 cells
[1] = system: chloroquine-resistant P. falciparum Dd2 cells; assay: Antiplasmodial dose-response, cell-based SYBR Green I assay, Dd2; design: species or system Plasmodium falciparum
In short: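 Chloroquine-resistant P. falciparum Dd2 cultures were tested in dose–response with a cell-based SYBR Green I growth assay to obtain EC50. Each reported value comes from three independent experiments.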

EC50 ([1]; Plasmodium falciparum, DD2, read-out: EC50 Dd2 cells): 76.7 ± 0.74 µM
Structure (SMILES): COC(=O)[C@@H]1[C@H]2C[C@H]3c4[nH]c5ccccc5c4CCN3C[C@@H]2CC[C@@H]1O [Y, yohimbine]
EC50 (HepG2 cells): > 100 µM | antiplasmodial activity (in words) ([1]; P. falciparum Dd2 cells): no antiplasmodial activities; also recorded: no antiplasmodial activity
